The list is not random: actives were taken first. Their share in the collection is about 3.1%.
KCNQ1 block – human KCNQ1 channel inhibition; P51787; CHO-K1 KCNQ1, FluxOR thallium flux fluorescence; hits give high values; B-score at 10 µM; actives 1.3% (n = 310,000); AID 2642;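 active = compounds whose thallium flux B-score, printed positive for inhibition, exceeds three library SD while starting fluorescence stays within three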;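 note: channel opened by potassium depolarization with thallium stimulus after 20 min compound exposure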
KCNQ1 pot – potentiators or activators of human KCNQ1 potassium channel; B-score at 10 µM; P51787; actives 0.35% (n = 310,000); AID 2648; CHO-K1 KCNQ1, thallium flux FluxOR fluorescence; hits give high values;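 active = fluorescence ratio B-score, a plate-corrected score, at least three library SD, with initial intensity B-score within 5 SD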
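Doses: Single concentration per compound, DMSO matched to controls | Test system: KCNQ1-transfected CHO-K1 cells | Timing: 90 min dye loading and 20 min compound exposure, both at room temperature | Measured by: Kinetic FluxOR thallium fluorescence, 10-s 1-Hz baseline, 110-s post-stimulus read | Medium: Assay buffer with matched DMSO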
KCNK9 block – blocks the human KCNK9 two-pore domain potassium channel. Q9NPC2. HEK293 KCNK9, FluxOR thallium flux fluorescence; hits give low values. B-score at 10 µM. actives 1.2% (n = 310,000). AID 488922;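 active = ratio B-score over 3 SD below the library mean, with starting fluorescence within 5 SD of its mean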;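 note: negative B-score means less thallium flux so channel inhibition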
hERG protect – compounds protecting human hERG from proarrhythmic drug block; Q12809; CHO-hERG, FluxOR thallium flux, dofetilide IC70 present; activation (rescue from dofetilide block), less the hit threshold, % at 10 µM; actives 0.51% (n = 310,000);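 active = activation above the mean of controls blocked by dofetilide plus 5 SD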;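 note: thallium influx through hERG after potassium depolarization seen as dye fluorescence rise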
KCNK3 block – human KCNK3 channel inhibition, primary screen. O14649. CHO-KCNK3 thallium flux, FluxOR fluorescence; hits give low values. B-score at 10 µM. actives 0.84% (n = 340,000);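 active = B-score under library mean minus 4 SD, starting fluorescence ratio at most library mean plus 5 SD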;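 note: more negative B-score means stronger inhibition of thallium flux through KCNK3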
KCNK9 block conf – confirmation of human KCNK9 potassium channel inhibitors | inhibition, % at 10 µM | shares compounds with KCNK9 block | actives 43% (n = 4,900) | HEK293 KCNK9 cells, FluxOR thallium flux fluorescence;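 active = thallium signal inhibited by more than 5 SD of the compound-free buffer control wells, on both duplicate plates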
Kir2-1 spec – tests whether KCNK9 modulators also affect mouse Kir2.1; shares compounds with KCNK9 block; Kir2.1 cells, FluxOR thallium flux fluorescence; inhibition, % at 10 µM; actives 4% (n = 4,900); AID 492993;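 active = thallium signal drop more than 5 SD beyond the mean of the no-compound control wells, seen in both duplicate plates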;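 note: signal is fluorescence rise after thallium addition divided by baseline fluorescence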
Target sequence (P35561 whole entry, looked up): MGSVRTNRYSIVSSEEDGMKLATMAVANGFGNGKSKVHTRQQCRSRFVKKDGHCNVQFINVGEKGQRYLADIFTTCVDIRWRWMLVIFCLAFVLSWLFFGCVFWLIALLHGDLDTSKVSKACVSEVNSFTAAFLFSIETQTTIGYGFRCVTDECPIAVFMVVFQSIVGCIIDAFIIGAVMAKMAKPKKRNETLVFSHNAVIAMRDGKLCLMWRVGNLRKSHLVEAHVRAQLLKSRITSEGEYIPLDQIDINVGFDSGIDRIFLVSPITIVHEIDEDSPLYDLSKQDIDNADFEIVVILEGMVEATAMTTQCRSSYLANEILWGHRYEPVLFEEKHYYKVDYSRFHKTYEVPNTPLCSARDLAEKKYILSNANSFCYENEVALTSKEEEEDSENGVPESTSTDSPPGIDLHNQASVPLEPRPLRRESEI
HEK293 Tl ctr – second check of KCNK9 modulator effects in non-induced HEK293 cells. shares compounds with KCNK9 block. FluxOR thallium flux. inhibition, % at 10 µM. actives 40% (n = 4,900);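 active = thallium signal drop beyond 5 SD of the untreated control mean, on both duplicate plates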
Numbers stand for hits.

For CC1=Nc2cc(C(=O)N3CCCCC3)ccc2Sc2ccc(C)cc21 the results were KCNQ1 block inactive, KCNQ1 pot inactive, KCNK9 block inactive, hERG protect inactive, KCNK3 block inactive, KCNK9 block conf inactive, Kir2-1 spec inactive and HEK293 Tl ctr inactive.
`C=CCSc1nnc(CCCCCN2C(=O)c3cccc4cccc(c34)C2=O)o1` gave KCNQ1 block inactive, KCNQ1 pot inactive, KCNK9 block inactive, hERG protect inactive, KCNK3 block inactive, KCNK9 block conf inactive, Kir2-1 spec 35.0% and HEK293 Tl ctr inactive.
For CCn1c(=O)n(CC)c2cc(N3CCCC3)c(NC(=O)c3ccccc3OC)cc21 the results were KCNQ1 block inactive, KCNQ1 pot inactive, KCNK9 block -8.97, hERG protect inactive, KCNK3 block inactive, KCNK9 block conf 42.0%, Kir2-1 spec inactive and HEK293 Tl ctr inactive.
`SC(COCc1ccccc1)CN1CCN(Cc2ccc3c(c2)OCO3)CC1` (centres undefined) gave KCNQ1 block inactive, KCNQ1 pot inactive, KCNK9 block inactive, hERG protect inactive, KCNK3 block inactive, KCNK9 block conf inactive, Kir2-1 spec inactive and HEK293 Tl ctr inactive.
N#Cc1c(NC(=O)CN2CCOCC2)oc(-c2ccccc2)c1-c1ccccc1 was read as KCNQ1 block inactive, KCNQ1 pot inactive, KCNK9 block inactive, hERG protect inactive and KCNK3 block inactive.
`CCn1nnnc1NC(=O)c1cc(Cl)c(OC)c(Cl)c1` gave KCNQ1 block inactive, KCNQ1 pot inactive, KCNK9 block inactive, hERG protect inactive and KCNK3 block inactive.
COc1ccc(C)cc1NC(=O)c1cc(C2CC2)nc2c1c(C)nn2C1CCS(=O)(=O)C1 (centres undefined) was read as KCNK3 block inactive.
For CC1CCN(C(=O)C2CCN(C(=O)c3cc4sccc4n3Cc3ccc(F)cc3)CC2)CC1 the results were KCNQ1 block inactive, KCNQ1 pot inactive, KCNK9 block inactive, hERG protect inactive and KCNK3 block inactive.
Screening CC1(C)Cc2c(cnn2-c2ccc(F)cc2)C(NC(=O)C(C)(C)O)C1 (centres undefined) returned KCNQ1 block inactive, KCNQ1 pot inactive, KCNK9 block inactive, hERG protect inactive and KCNK3 block inactive.
`CSc1ccc(CN(C)C(=O)CCNS(=O)(=O)c2ccc(C)c(C)c2)cc1` gave KCNQ1 block inactive, KCNQ1 pot inactive, KCNK9 block inactive, hERG protect inactive, KCNK3 block inactive, KCNK9 block conf inactive, Kir2-1 spec inactive and HEK293 Tl ctr inactive.
Screening CCOC(=O)C(C)Oc1ccc(NC(=O)C(Cl)Cl)cc1 (centres undefined) returned KCNQ1 block inactive, KCNQ1 pot inactive, KCNK9 block inactive, hERG protect inactive and KCNK3 block inactive.
`O=C(CSc1ccc2ccccc2c1)NC1CCCc2ccccc21` (centres undefined) gave KCNQ1 block inactive, KCNQ1 pot inactive, KCNK9 block inactive, hERG protect inactive and KCNK3 block inactive.
O=C(Nc1cccc(-c2nnc(-c3ccccc3)o2)c1)c1ccco1 was read as KCNQ1 block inactive, KCNQ1 pot inactive, KCNK9 block inactive, hERG protect inactive and KCNK3 block inactive.
Screening Cn1c(=O)c(C(=O)NCc2ccccc2)c(O)c2ccccc21 returned KCNQ1 block inactive, KCNQ1 pot inactive, KCNK9 block inactive, hERG protect inactive and KCNK3 block inactive.
`Cc1cc(-c2ccccc2)n2nc(N)nc2n1` gave KCNQ1 block inactive, KCNQ1 pot inactive, KCNK9 block inactive, hERG protect inactive and KCNK3 block inactive.
`COc1ccc(CCNC(=O)CSc2cn(Cc3ccccc3)c3ccccc23)cc1OC` gave KCNQ1 block inactive, KCNQ1 pot inactive, KCNK9 block inactive, hERG protect inactive and KCNK3 block inactive.
O=C(COC(=O)CCc1ccc(S(=O)(=O)N2CCOCC2)cc1)NCc1ccccc1 was read as KCNQ1 block inactive, KCNQ1 pot inactive, KCNK9 block inactive, hERG protect inactive and KCNK3 block inactive.
`Cc1ccc(CN2CCN(/N=C/C(Br)=C\c3ccccc3)CC2)cc1` gave KCNQ1 block inactive, KCNQ1 pot 16, KCNK9 block inactive, hERG protect inactive, KCNK3 block inactive, KCNK9 block conf inactive, Kir2-1 spec inactive and HEK293 Tl ctr inactive.
CC(C)C[C@H]1CNC(=S)N1CC1CCCN1C[C@H](CC(C)C)N1C[C@H](CC(C)C)N(CCc2ccccc2)C1=S (some centres undefined) was read as KCNK3 block inactive.
For FC(F)Oc1ccc(NC(=S)NCc2ccccc2)cc1 the results were KCNQ1 block inactive, KCNQ1 pot inactive, KCNK9 block inactive, hERG protect inactive and KCNK3 block inactive.
Screening O=C(NCCCCc1ccccc1)C1CC(c2ccccc2C(F)(F)F)=NO1 (centres undefined) returned KCNQ1 block inactive, KCNQ1 pot inactive, KCNK9 block inactive, hERG protect inactive and KCNK3 block inactive.
Screening Cc1ccc(NC(=O)c2ccc(S(=O)(=O)N(C)c3ccccc3)cc2)cc1S(=O)(=O)N1CCOCC1 returned KCNK3 block inactive.
For Cc1ccc(CN(C)C(=O)c2cccc(S(=O)(=O)N3CCN(Cc4ccccc4)CC3)c2)o1 the results were KCNQ1 block inactive, KCNQ1 pot inactive, KCNK9 block inactive, hERG protect inactive, KCNK3 block inactive, KCNK9 block conf inactive, Kir2-1 spec inactive and HEK293 Tl ctr 28%.
`CCCN(C(=O)c1ccco1)c1nnc(-c2ccccc2C)s1` gave KCNQ1 block inactive, KCNQ1 pot inactive, KCNK9 block inactive, hERG protect inactive and KCNK3 block inactive.
For CCOc1cc(CN2CCN(c3cccc(C(F)(F)F)c3)CC2)ccc1O the results were KCNQ1 block inactive, KCNQ1 pot inactive, KCNK9 block inactive, hERG protect inactive, KCNK3 block inactive, KCNK9 block conf inactive, Kir2-1 spec inactive and HEK293 Tl ctr inactive.
CCCCNC(=S)N/N=C/C1=CCC2CC1C2(C)C (centres undefined) was read as KCNQ1 block inactive, KCNQ1 pot inactive, KCNK9 block inactive, hERG protect inactive, KCNK3 block inactive, KCNK9 block conf inactive, Kir2-1 spec inactive and HEK293 Tl ctr inactive.
